Legend:
[1] = Chemical stability in pH 7.4 buffer measured at 0 to 2 weeks by HPLC analysis; type: physicochemical; details: time 0-2 weeks
Histamine H2 receptor [2] = target: T1, Histamine H2 receptor (Homo sapiens, UniProt P25021); assay: Agonist activity at human histamine H2 receptor stably expressed in HEK293T cells co-expressing ARRB2 incubated for 60 mins by beta-arrestin2 recruitment assay; type: functional, cell-based
Histamine H2 receptor [3] = target: T1, Histamine H2 receptor; assay: Agonist activity at human histamine H2 receptor stably expressed in HEK293T cells co-expressing NlucN-mGs/hH2R-NlucC assessed as induction of mini-Gs protein recruitment using furimazine as substrate measured for 45 mins by luminescence assay
[4] = target: T2, Muscarinic acetylcholine receptor M1 (Homo sapiens, UniProt P11229); assay: Displacement of [3H]N-methylscopolamine from human muscarinic acetylcholine M1 receptor stably expressed in CHO cells by radioligand competition binding based analysis; type: cell-based
T2 sequence (P11229 whole entry): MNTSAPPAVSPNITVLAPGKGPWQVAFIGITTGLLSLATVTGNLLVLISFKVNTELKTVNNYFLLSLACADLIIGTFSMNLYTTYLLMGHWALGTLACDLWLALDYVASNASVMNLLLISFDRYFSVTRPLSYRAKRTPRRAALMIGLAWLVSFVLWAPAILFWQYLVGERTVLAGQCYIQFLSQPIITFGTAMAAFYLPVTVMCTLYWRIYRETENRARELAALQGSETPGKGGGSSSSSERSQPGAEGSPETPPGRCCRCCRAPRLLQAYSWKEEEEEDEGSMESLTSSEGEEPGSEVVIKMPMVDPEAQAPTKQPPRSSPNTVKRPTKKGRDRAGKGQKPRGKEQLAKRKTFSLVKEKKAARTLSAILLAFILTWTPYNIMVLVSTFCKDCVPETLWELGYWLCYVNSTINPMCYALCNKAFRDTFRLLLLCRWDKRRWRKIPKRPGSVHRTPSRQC
In short: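 Whole CHO cells stably expressing hM1–hM5, competed against [3H]N-methylscopolamine. Kd/applied concentrations in nM: M1 0.17/0.2, M2 0.10/0.2, M3 0.12/0.2, M4 0.052/0.1, M5 0.20/0.3.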

Histamine H2 receptor [5] = target: T1, Histamine H2 receptor; assay: Agonist activity at human histamine H2 receptor stably expressed in baculovirus infected Sf9 cell membrane co-expressing RG-Salpha S incubated for 90 mins by [35S]GTPgammaS binding based liquid scintillation counting method; type: functional, cell membranes
Histamine H2 receptor [6] = target: T1, Histamine H2 receptor; assay: Displacement of [3H]UR-DE257 from human histamine H2 receptor stably expressed in baculovirus infected Sf9 cell membrane co-expressing RG-Salpha S incubated for 60 mins by scintillation counting analysis; type: cell membranes
D(3) dopamine receptor [7] = target: T3, D(3) dopamine receptor (Homo sapiens, UniProt P35462); assay: Displacement of [3H]N-methylspiperone from human D3 receptor stably expressed in HEK293T cells co-expressing luciferase and CEK incubated for 140 mins by radioligand competition binding based assay; type: cell-based
D(3) dopamine receptor [8] = target: T3, D(3) dopamine receptor; assay: Agonist activity at human D3 receptor stably expressed in HEK293T cells co-expressing ElucN-betaarr2 hD3R-ElucC by beta-arrestin2 recruitment assay; type: functional, cell-based
[9] = target: Histamine H2 receptor (Cavia porcellus) (UniProt P47747); assay: Agonist activity at histamine H2 receptor in spontaneous beating guinea pig right atrium assessed as increase in heart beat at 30 uM relative to histamine; type: functional, tissue-based; details: Right cardiac atrium
[10] = target: Histamine H2 receptor (Cavia porcellus) (UniProt P47747); assay: Agonist activity at guinea pig histamine H2 receptor stably transfected in HEK293T cells co-expressing NlucN-mGs/gpH2R-NlucC assessed as maximum efficacy at 100 uM by mini-G protein recruitment assay relative to histamine; type: functional, cell-based

T1 sequence (P25021 whole entry): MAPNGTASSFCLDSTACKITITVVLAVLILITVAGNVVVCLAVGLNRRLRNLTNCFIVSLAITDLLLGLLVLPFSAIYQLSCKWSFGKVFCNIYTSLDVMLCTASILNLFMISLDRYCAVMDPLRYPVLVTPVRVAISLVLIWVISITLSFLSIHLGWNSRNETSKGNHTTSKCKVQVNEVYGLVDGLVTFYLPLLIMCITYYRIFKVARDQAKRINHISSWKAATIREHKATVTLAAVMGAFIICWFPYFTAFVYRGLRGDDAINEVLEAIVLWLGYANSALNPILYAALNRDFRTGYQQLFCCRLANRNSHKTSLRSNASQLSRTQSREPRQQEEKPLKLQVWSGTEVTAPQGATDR
T3 sequence (P35462 whole entry): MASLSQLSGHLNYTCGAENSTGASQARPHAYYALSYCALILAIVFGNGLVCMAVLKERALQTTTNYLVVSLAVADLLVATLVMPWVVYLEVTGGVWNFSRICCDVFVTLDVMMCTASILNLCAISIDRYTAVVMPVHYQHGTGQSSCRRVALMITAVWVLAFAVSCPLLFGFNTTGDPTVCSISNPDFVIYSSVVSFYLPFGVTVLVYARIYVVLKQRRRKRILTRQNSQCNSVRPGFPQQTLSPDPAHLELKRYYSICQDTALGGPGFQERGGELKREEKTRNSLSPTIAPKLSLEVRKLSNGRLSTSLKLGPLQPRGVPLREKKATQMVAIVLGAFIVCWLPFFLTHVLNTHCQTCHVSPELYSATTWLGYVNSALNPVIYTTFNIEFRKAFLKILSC
Histamine H2 receptor (Cavia porcellus), sequence (P47747 whole entry): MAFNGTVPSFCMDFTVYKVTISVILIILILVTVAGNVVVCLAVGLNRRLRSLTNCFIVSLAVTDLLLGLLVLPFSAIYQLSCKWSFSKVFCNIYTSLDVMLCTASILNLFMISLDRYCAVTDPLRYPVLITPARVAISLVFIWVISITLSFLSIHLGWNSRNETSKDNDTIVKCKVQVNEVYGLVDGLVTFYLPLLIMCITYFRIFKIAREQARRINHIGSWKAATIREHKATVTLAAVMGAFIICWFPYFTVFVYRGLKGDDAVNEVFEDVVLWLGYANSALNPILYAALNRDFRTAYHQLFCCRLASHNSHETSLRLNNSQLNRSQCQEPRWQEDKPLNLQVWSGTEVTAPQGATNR

| Structure (SMILES) | Stability [1] | EC50 (Histamine H2 receptor [2]) | EC50 (Histamine H2 receptor [3]) | Kd [4] | pKi [4] | EC50 (Histamine H2 receptor [5]) | Ki (Histamine H2 receptor [6]) | Ki (D(3) dopamine receptor [7]) | EC50 (D(3) dopamine receptor [8]) | Emax [9] | Emax [10] |
| --- | --- | --- | --- | --- | --- | --- | --- | --- | --- | --- | --- |
| CCCCCNC(=O)/N=C(\N)NCCCc1nnc(N)s1.O=C(O)C(F)(F)F.O=C(O)C(F)(F)F | Stable | 234 nM | 5.75 nM | 0.17 nM | < 5 | 25.7 nM | 3.02 nM | – | – | – | – |
| CCCCCNC(=O)/N=C(\N)NCCCc1sc(N)nc1C | – | – | – | 0.17 nM | < 5 | – | – | – | – | – | – |
| N/C(=N\C(=O)NCc1ccccc1)NCCCc1nnc(N)s1 | – | – | – | 0.17 nM | < 5 | – | – | 2630 nM | 1200 nM | – | – |
| C[C@@H](NC(=O)/N=C(\N)NCCCc1ncn[nH]1)c1ccccc1 | – | 324 nM | 25.7 nM | 0.17 nM | < 5 | – | 53.7 nM | > 10000 nM | > 10000 nM | 115% | 86% |

Reference: ChEMBL document CHEMBL5149991 (J Med Chem, 2021)
